# From BindingDB's records for doi:10.1021/acs.jmedchem.8b00566 (Research Triangle Institute, 2018)
# Tests used:
# [1] = target: Kappa-type opioid receptor (Homo sapiens, UniProt P41145); test: Binding affinity to human full length KOR after 60 mins by radioligand-based scintillation counting
# Summary of the method: (§1)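 Outsourced radioligand displacement panel run to the provider's standard protocols. Full concentration–displacement curves were run in duplicate. IC50 came from nonlinear regression. Ki was calculated by Cheng–Prusoff from the IC50, the radioligand concentration and historical Kd values of the ligand.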
# [2] = target: T1, Sodium-dependent serotonin transporter (Homo sapiens, UniProt P31645); test: Inhibition of human SERT expressed in HEK293 cells assessed as reduction in SERT-mediated substrate uptake after 30 mins by fluorescence-based assay
# T1 sequence (P31645 whole entry): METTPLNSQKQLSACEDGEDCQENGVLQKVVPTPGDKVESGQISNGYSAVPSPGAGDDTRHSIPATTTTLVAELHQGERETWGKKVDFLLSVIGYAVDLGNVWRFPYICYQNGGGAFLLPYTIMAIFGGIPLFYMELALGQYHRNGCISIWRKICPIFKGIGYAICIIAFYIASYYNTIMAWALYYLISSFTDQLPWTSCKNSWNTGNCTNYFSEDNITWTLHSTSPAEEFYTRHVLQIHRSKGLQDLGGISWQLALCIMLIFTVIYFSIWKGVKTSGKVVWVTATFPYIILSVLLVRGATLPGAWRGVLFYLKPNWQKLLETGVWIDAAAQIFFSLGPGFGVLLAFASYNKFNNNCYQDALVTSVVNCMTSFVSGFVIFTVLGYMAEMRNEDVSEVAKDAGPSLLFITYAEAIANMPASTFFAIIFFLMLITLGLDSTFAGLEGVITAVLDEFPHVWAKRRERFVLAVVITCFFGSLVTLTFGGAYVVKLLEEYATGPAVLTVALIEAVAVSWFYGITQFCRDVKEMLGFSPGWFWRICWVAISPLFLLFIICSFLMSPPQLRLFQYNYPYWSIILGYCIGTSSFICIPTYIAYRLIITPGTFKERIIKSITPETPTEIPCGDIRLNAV
# Summary of the method: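 HEK293 cells stably expressing human SERT were plated at 15000 cells/well in DMEM + 1% dialyzed FBS for at least 6 h. Medium was replaced with 20 mM HEPES/HBSS pH 7.4 and drug was added for 30 min at 37 °C. Fluorescent uptake dye was then added and read after 30 min at 37 °C (ex 440/em 520 nm). IC50 came from nonlinear regression of fluorescence versus concentration.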
# [3] = target: T1, Sodium-dependent serotonin transporter; test: Displacement of [3H]-Paroxetine from recombinant human full length SERT after 60 mins by scintillation counting; summary of the method: as §1
# Kappa-type opioid receptor, sequence (P41145 whole entry): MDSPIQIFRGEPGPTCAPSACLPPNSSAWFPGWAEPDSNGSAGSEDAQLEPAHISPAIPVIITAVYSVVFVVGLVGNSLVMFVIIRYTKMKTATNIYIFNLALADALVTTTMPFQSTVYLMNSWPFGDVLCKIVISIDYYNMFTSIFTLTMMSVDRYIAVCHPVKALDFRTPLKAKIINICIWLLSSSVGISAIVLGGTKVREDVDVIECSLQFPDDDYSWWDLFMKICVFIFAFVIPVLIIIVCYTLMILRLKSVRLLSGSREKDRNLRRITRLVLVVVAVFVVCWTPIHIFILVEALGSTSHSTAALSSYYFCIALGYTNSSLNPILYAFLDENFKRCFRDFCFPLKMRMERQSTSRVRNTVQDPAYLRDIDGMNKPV
compound,measurement,setting,value
COCc1ccc(-c2ccc(N(C[C@@H](N)[C@@H](C)OC)C(=O)[C@@H]3C[C@H]3c3ccccn3)cc2)cc1,Ki,[1],2290 nM
same,IC50,[2],25100 nM
same,Ki,[3],750 nM
